In ChEMBL document CHEMBL4261634, “Design and optimization of 2,3-dihydrobenzo[b][1,4]dioxine propanoic acids as novel GPR40 agonists with improved pharmacokinetic and safety profiles” (Bioorg Med Chem, 2018):
The source made the active and inactive calls. The rule behind the calls is not given here.

Tests used:
[1] = target: T1, Free fatty acid receptor 1 (Homo sapiens, UniProt O14842); assay: Agonist activity at human GPR40 expressed in human HEK293 cells assessed as increase in intracellular calcium flux after 10 mins by fluorescence assay relative to linoleic acid; assay type: functional, cell-based
Procedure, shortened: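 Human GPR40 activity read by calcium mobilization to give EC50. Emax expressed relative to linoleic acid as 100%. Mean ± SD, n = 3.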

[2] = target: T1, Free fatty acid receptor 1; assay: Agonist activity at human GPR40 expressed in human HEK293 cells assessed as increase in intracellular calcium flux after 10 mins by fluorescence assay; assay type: functional, cell-based
Procedure, shortened: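 Human GPR40 activity read by calcium mobilization to give EC50. Mean ± SD, n = 3.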

Rattus norvegicus [3] = assay: Antidiabetic activity in Sprague-Dawley rat assessed as reduction in blood glucose excursion at 10 mg/kg, po administered 60 mins prior to glucose challenge by OGTT; assay type: functional, organism-based
Procedure, shortened: (§1)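 OGTT in SD rats: compound given orally 60 min before a 3.0 g/kg glucose challenge. Blood glucose followed over time, and AUC0-60min or AUC0-120min calculated versus vehicle group. Mean ± SD, n = 8.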

[4] = target: T2, Solute carrier organic anion transporter family member 1B3 (Homo sapiens, UniProt Q9NPD5); assay: Inhibition of human OATP1B3; assay type: ADME
T2 sequence (Q9NPD5 whole entry): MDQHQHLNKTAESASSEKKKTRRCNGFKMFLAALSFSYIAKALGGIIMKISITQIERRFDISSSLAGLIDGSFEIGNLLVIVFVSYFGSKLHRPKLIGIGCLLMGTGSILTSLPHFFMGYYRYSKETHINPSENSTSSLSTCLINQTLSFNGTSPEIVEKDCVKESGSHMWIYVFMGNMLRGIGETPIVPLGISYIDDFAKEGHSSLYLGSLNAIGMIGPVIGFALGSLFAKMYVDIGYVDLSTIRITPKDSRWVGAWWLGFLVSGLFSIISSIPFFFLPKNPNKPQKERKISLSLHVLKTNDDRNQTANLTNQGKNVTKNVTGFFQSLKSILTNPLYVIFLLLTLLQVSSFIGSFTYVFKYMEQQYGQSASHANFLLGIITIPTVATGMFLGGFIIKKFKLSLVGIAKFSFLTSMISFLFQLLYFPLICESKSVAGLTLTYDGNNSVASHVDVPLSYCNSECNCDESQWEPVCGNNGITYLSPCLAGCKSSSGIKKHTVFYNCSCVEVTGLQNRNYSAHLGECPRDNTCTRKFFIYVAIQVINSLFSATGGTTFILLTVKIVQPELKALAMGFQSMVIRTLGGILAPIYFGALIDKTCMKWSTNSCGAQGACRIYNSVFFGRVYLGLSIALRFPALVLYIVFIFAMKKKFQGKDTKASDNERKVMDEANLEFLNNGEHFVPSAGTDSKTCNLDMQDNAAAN

[5] = Elimination half life in Sprague-Dawley rat at 10 mg/kg, po by LC-ESI-MS analysis; assay type: ADME, organism-based; conditions: in vivo, read-out: beta t1/2 (converted)
Procedure, shortened: (§2)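 SD rats dosed orally (3 or 10 mg/kg) or by intravenous injection (1 mg/kg). Plasma PK parameters derived per route: Cmax, AUC0-t, Tmax, t1/2 and F after oral dosing; CL, AUC0-t, MRT, t1/2 and Vdss after iv dosing. Mean ± SD from three independent experiments (n = 3).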

[6] = target: T3, Solute carrier organic anion transporter family member 1B1 (Homo sapiens, UniProt Q9Y6L6); assay: Inhibition of human OATP1BA
T3 sequence (Q9Y6L6 whole entry): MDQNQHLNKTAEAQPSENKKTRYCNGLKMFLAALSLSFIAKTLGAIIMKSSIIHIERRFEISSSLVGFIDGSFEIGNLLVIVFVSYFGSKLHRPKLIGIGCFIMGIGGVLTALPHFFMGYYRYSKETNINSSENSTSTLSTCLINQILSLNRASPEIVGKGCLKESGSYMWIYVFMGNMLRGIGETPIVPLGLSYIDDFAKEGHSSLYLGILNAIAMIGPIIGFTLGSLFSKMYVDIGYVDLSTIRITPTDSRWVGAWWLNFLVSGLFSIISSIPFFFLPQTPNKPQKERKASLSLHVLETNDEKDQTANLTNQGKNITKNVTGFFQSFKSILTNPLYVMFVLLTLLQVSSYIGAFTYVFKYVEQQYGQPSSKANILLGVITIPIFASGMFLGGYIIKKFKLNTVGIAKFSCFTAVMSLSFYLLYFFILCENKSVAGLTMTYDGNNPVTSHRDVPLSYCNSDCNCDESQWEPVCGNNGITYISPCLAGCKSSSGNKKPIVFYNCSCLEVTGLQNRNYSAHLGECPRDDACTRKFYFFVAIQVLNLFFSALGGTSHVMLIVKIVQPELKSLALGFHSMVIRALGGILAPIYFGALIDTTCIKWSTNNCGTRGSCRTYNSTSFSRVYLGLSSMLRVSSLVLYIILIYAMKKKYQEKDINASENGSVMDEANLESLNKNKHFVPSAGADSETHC

Hepatocyte = assay: Toxicity in sandwich-cultured Sprague-Dawley rat hepatocytes assessed as inhibition of hepatobiliary transport by measuring biliary excretion index at 20 to 40 uM after 15 mins in presence of d8-TCA by LC-MS/MS analysis; assay type: cell-based; conditions: 0.25 h
Procedure, shortened: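 Sandwich-cultured rat hepatocytes incubated with compound and d8-TCA in standard (Ca2+-containing) or Ca2+-free buffer. Cellular d8-TCA measured, and the biliary excretion index calculated as the fraction of accumulated bile acid excreted into bile. Mean of three independent experiments.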

[7] = Tmax in Sprague-Dawley rat at 10 mg/kg, po by LC-ESI-MS analysis; assay type: ADME, organism-based; conditions: in vivo; procedure, shortened: as §2
[8] = Cmax in Sprague-Dawley rat at 10 mg/kg, po by LC-ESI-MS analysis; assay type: ADME, organism-based; parameters: dose 10 mg/kg, route oral; conditions: in vivo; procedure, shortened: as §2
[9] = AUC (0 to t) in Sprague-Dawley rat at 10 mg/kg, po by LC-ESI-MS analysis; assay type: ADME, organism-based; conditions: in vivo; procedure, shortened: as §2
[10] = target: ATP-binding cassette sub-family C member 2 (Homo sapiens, UniProt Q92887); assay: Inhibition of human MRP2
Rattus norvegicus [11] = assay: Antidiabetic activity in Sprague-Dawley rat assessed as reduction in blood glucose AUC (0 to 60 mins) at 10 mg/kg, po administered 60 mins prior to glucose challenge by OGTT; assay type: functional, organism-based; procedure, shortened: as §1
Rattus norvegicus [12] = assay: Antidiabetic activity in Sprague-Dawley rat assessed as reduction in blood glucose AUC (0 to 120 mins) at 10 mg/kg, po administered 60 mins prior to glucose challenge by OGTT; assay type: functional, organism-based; procedure, shortened: as §1
Rattus norvegicus [13] = assay: Antidiabetic activity in Sprague-Dawley rat assessed as reduction in blood glucose excursion at 10 to 20 mg/kg, po administered 60 mins prior to glucose challenge by OGTT; assay type: functional, organism-based; procedure, shortened: as §1
Rattus norvegicus [14] = assay: Antidiabetic activity in Sprague-Dawley rat assessed as reduction in blood glucose AUC (0 to 120 mins) at 10 to 20 mg/kg, po administered 60 mins prior to glucose challenge by OGTT; assay type: functional, organism-based; procedure, shortened: as §1
Rattus norvegicus [15] = assay: Antidiabetic activity in Sprague-Dawley rat assessed as reduction in blood glucose AUC (0 to 60 mins) at 10 to 20 mg/kg, po administered 60 mins prior to glucose challenge by OGTT; assay type: functional, organism-based; procedure, shortened: as §1

T1 sequence (O14842 whole entry): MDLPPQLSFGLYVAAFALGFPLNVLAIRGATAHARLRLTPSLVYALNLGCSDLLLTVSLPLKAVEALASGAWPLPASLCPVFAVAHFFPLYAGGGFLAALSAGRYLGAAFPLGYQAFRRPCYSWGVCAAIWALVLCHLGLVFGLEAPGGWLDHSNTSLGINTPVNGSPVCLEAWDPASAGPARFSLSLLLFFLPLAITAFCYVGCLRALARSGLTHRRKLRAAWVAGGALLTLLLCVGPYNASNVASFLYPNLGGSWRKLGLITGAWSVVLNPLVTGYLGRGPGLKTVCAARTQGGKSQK
Chain of ATP-binding cassette sub-family C member 2 (Q92887 whole entry): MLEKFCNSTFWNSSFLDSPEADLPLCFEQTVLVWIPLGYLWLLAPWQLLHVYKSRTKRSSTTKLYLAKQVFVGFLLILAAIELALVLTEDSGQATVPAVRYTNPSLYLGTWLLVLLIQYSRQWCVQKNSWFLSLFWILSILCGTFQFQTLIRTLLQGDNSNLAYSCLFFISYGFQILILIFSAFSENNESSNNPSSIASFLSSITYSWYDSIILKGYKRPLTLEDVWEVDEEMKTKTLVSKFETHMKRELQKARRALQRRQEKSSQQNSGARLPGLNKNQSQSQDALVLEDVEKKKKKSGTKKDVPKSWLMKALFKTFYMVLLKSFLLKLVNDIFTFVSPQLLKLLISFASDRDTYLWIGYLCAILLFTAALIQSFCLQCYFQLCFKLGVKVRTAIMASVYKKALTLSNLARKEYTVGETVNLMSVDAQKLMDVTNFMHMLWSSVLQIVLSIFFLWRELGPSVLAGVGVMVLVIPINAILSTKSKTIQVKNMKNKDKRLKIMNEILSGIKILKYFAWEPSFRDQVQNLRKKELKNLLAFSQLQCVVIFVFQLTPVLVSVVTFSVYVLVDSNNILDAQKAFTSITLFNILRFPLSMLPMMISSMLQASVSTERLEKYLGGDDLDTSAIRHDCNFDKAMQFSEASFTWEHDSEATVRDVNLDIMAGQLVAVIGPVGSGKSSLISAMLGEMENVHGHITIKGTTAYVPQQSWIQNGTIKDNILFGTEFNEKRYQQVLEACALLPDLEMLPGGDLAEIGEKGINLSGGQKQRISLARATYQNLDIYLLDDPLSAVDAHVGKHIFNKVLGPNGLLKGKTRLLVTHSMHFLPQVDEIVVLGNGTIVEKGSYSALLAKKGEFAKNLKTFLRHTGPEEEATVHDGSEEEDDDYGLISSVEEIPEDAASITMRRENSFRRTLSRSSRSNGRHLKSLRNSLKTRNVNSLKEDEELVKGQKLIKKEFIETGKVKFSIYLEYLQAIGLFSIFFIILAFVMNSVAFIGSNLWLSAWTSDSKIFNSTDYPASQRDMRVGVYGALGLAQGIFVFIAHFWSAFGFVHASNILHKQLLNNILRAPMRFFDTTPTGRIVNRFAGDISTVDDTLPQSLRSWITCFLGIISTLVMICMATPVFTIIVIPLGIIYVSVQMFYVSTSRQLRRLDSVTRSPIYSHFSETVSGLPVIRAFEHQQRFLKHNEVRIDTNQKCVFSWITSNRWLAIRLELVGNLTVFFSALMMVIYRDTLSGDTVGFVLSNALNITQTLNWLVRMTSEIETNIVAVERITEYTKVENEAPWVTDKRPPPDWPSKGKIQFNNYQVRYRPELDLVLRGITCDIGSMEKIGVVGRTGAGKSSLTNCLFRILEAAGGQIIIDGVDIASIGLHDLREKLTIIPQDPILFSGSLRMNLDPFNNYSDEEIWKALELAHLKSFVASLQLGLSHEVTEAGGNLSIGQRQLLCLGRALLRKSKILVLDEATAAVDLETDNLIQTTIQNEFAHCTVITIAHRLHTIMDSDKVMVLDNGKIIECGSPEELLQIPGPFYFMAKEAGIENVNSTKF

| Emax [1] [%] | EC50 [2] [µM] | SMILES | further results |
| --- | --- | --- | --- |
| 65 | 0.26 | CC#C[C@@H](CC(=O)O)c1ccc(OC[C@@H]2COc3ccc(Cl)cc3O2)cc1 |  |
| 86 | 0.21 | CC#C[C@@H](CC(=O)O)c1ccc(OC[C@H]2COc3ccc(F)cc3O2)cc1 |  |
| 70 | 0.09 | CC#C[C@@H](CC(=O)O)c1ccc(OC[C@H]2COc3ccccc3O2)cc1 | half-life [5]: 3.14 h; Tmax [7]: 1.17 h; Activity (Rattus norvegicus [13]): Active; Cmax [8]: 36700 ng/mL; AUC(0-t) [9]: 275 µg·h/mL; Activity (Rattus norvegicus [14]): Active; Activity (Rattus norvegicus [15]): Active |
| 104 | 0.1 | CC#CC(CC(=O)O)c1ccc(OCC2COc3ccc(Cl)cc3O2)cc1 (centres undefined) |  |
| 55 | 27.2 | CC#C[C@@H](CC(=O)O)c1ccc(OC[C@H]2COc3ccc(S(C)(=O)=O)cc3O2)cc1 |  |
| 41 | 5.04 | CC#C[C@H](CC(=O)O)c1ccc(OC[C@@H]2COc3ccc(Cl)cc3O2)cc1 |  |
| 95 | 0.52 | CC#C[C@@H](CC(=O)O)c1ccc(OC[C@H]2COc3cccc(Cl)c3O2)cc1 |  |
| 33 | 0.15 | CC#C[C@@H](CC(=O)O)c1ccc(OC[C@H]2COc3cc(Cl)c(Cl)cc3O2)cc1 |  |
| 47 | 3.4 | CC#C[C@H](CC(=O)O)c1ccc(OC[C@H]2COc3ccc(Cl)cc3O2)cc1 |  |
| 78 | 0.12 | CC#C[C@@H](CC(=O)O)c1ccc(OC[C@H]2COc3ccc(C)cc3O2)cc1 | half-life [5]: 1.79 h; Tmax [7]: 0.417 h; Activity (Rattus norvegicus [13]): Active; Cmax [8]: 23700 ng/mL; AUC(0-t) [9]: 65.2 µg·h/mL; Activity (Rattus norvegicus [14]): Active; Activity (Rattus norvegicus [15]): Active |
| 90 | 0.28 | CC#C[C@@H](CC(=O)O)c1ccc(OC[C@H]2COc3ccc(OC(C)C)cc3O2)cc1 |  |
| 82 | 0.2 | CC#C[C@@H](CC(=O)O)c1ccc(OC[C@H]2COc3cc(Br)c(Cl)cc3O2)cc1 |  |
| 51 | > 30 | CC#C[C@@H](CC(=O)O)c1ccc(OC[C@H]2COc3ccc(C(C)=O)cc3O2)cc1 |  |
| 81 | 0.17 | CC#C[C@@H](CC(=O)O)c1ccc(OC[C@H]2COc3c(Cl)cccc3O2)cc1 |  |
| 80 | 0.11 | CC#C[C@@H](CC(=O)O)c1ccc(OC[C@H]2COc3cc(Cl)ccc3O2)cc1 |  |
| 46 | 0.21 | CC#C[C@@H](CC(=O)O)c1ccc(OC[C@H]2COc3cc(F)c(Cl)cc3O2)cc1 |  |
| 91 | 0.13 | CC#C[C@@H](CC(=O)O)c1ccc(OC[C@H]2COc3ccc(OC)cc3O2)cc1 |  |
| 42 | > 30 | CC#C[C@@H](CC(=O)O)c1ccc(OC[C@H]2COc3ccc(CO)cc3O2)cc1 |  |
| 69 | 0.21 | CC#C[C@@H](CC(=O)O)c1ccc(OC[C@H]2COc3ccc(Br)cc3O2)cc1 |  |
| 60 | 2.1 | CC#C[C@@H](CC(=O)O)c1ccc(OC[C@H]2COc3ccc(C#N)cc3O2)cc1 |  |

The remaining lines, values behind:

| SMILES | Emax [1] [%] | EC50 [2] [µM] | further results |
| --- | --- | --- | --- |
| Cc1cc(OCCCS(C)(=O)=O)cc(C)c1-c1cccc(COc2ccc3c(c2)OC[C@H]3CC(=O)O)c1 |  |  | Activity (Rattus norvegicus [3]): Active; IC50 [4]: 11.2 µM; half-life [5]: 3.94 h; IC50 [6]: 2.28 µM; Activity (Hepatocyte): Toxic; Tmax [7]: 3.5 h; Cmax [8]: 19400 ng/mL; AUC(0-t) [9]: 137 µg·h/mL; IC50 [10]: 2.41 µM; Activity (Rattus norvegicus [11]): Active; Activity (Rattus norvegicus [12]): Active |
| Cn1ccnc1C(CC(=O)O)c1ccc(OCC2COc3ccc(Cl)cc3O2)cc1 (centres undefined) | 68 | 5.88 |  |
| CS(=O)(=O)CCCOc1ccc2c(c1)OC(COc1ccc(CCC(=O)O)c(F)c1)CC2 (centres undefined) | 38 | 36.3 |  |
| COc1ccc2c(c1)OC(COc1ccc(CCC(=O)O)c(F)c1)CC2 (centres undefined) | 58 | 2.11 |  |
| Cn1nncc1C(CC(=O)O)c1ccc(OCC2COc3ccc(Cl)cc3O2)cc1 (centres undefined) | 70 | 3.87 |  |
| O=C(O)CC1(c2ccc(OCC3COc4ccc(Cl)cc4O3)cc2)COC1 (centres undefined) | 66 | 8.06 |  |
| O=C(O)CC(c1ccncc1)c1ccc(OCC2COc3ccc(Cl)cc3O2)cc1 (centres undefined) | 62 | 1.17 |  |
| CC#C[C@@H](CC(=O)O)c1ccc(OC[C@H]2COc3ccc(C(=O)N4CCOCC4)cc3O2)cc1 | 33 | > 50 |  |
| COCCOc1ccc2c(c1)OC(COc1ccc(CCC(=O)O)c(F)c1)CC2 (centres undefined) | 36 | 2.37 |  |
| CCOC(CC(=O)O)c1ccc(OCC2COc3ccc(Cl)cc3O2)cc1 (centres undefined) | 46 | 0.64 |  |
| CC#C[C@@H](CC(=O)O)c1ccc(OC[C@H]2COc3ccc(C(=O)N(C)C)cc3O2)cc1 | 32 | > 30 |  |
| O=C(O)CCc1ccc(NCC2COc3ccc(Cl)cc3O2)cc1F (centres undefined) | 69 | 13.6 |  |
| O=C(O)CC(c1ccc(OCC2COc3ccc(Cl)cc3O2)cc1)c1cnco1 (centres undefined) | 63 | 1.03 |  |
| Cn1cncc1C(CC(=O)O)c1ccc(OCC2COc3ccc(Cl)cc3O2)cc1 (centres undefined) | 62 | 3.06 |  |
| O=C(O)CC(c1ccc(F)cc1)c1ccc(OCC2COc3ccc(Cl)cc3O2)cc1 (centres undefined) | 83 | 4.31 |  |
| COc1ccc2c(c1)OC(COc1ccc(CCC(=O)O)c(F)c1)CO2 (centres undefined) | 80 | 1.47 |  |
| O=C(O)CCc1ccc(OCC2COc3cc(Br)ccc3O2)cc1F (centres undefined) | 67 | 0.98 |  |
| O=C(O)CCc1ccc(OCC2COc3ccc(Cl)cc3O2)cc1F (centres undefined) | 50 | 0.83 |  |
| CCCCC/C=C\C/C=C\CCCCCCCC(=O)O [LINOLEIC ACID] |  | 4.8 |  |
| CC#C[C@@H](CC(=O)O)c1ccc(OC[C@H]2COc3ccc(OC(F)(F)F)cc3O2)cc1 | 73 | 0.7 |  |
| O=C(O)CCc1ccc(OCC2COc3ccc(Br)cc3O2)cc1F (centres undefined) | 81 | 2.24 |  |
